Data published in paper PMC10134466 (ACS Omega, 2023).

What was measured:
[1] = tested on: HeLa cells; details: cited from earlier work
[2] = tested on: BT-474 human breast ductal carcinoma cells; experiment: 2D dose–response assay; type: cell-based; details: 24 h treatment, n = 3/dose
Procedure, shortened: (§1)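 Cells were trypsinized, seeded at 250,000 cells/mL in 96-well plates and cultured 24 h before dosing. Test compound was dissolved in 100% DMSO and serially diluted 1:2 in media to 5000–40 μg/mL dosing solutions, which were diluted 10-fold in the well (final DMSO ≤1%), in triplicate. Plates were incubated 24 h at 37 °C, 5% CO2, then viability was read by CCK-8. Controls: cell-free media and untreated cells. Absolute IC50 was calculated.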

[3] = tested on: nontumorigenic keratinocytes; details: 30 μM; cited from earlier work
[4] = tested on: BT-474 cells; experiment: CellTox Green cytotoxicity assay: cell lysis; type: cell-based, human; details: dosed at IC50; 1, 6, 12, 24 h post exposure
[5] = tested on: CCD1065SK HDF; experiment: 2D dose–response assay; type: cell-based, human; details: 24 h treatment, nontumorigenic fibroblasts
Procedure, shortened: as §1

[6] = tested on: sheep erythrocytes; experiment: Hemolytic activity; type: cell-based; details: sheep RBC 2% v/v, 37 °C, 1 h
Procedure, shortened: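 Fresh sheep RBCs were washed in PBS pH 7.4 until the supernatant was clear, with 1000 rpm, 8 min spins. RBCs were exposed to test compound at 2000–5 μg/mL in PBS containing 5% DMSO, then centrifuged 1000 rpm, 8 min at RT. Supernatant absorbance was read at 540 nm, with 630 nm background. Controls: PBS/5% DMSO (negative) and 1% v/v Triton X-100 (positive).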

[7] = tested on: BT-474 3D spheroids; experiment: 3D dose–response assay, liquid-overlay spheroids; type: cell-based, human; details: 24 h treatment, n = 3/dose
Procedure, shortened: (§2)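 Spheroids formed by liquid overlay: 250,000 cells/mL in round-bottom nonadherent wells with 2.5% v/v Matrigel, centrifuged 10 min at 1000 rpm, then matured 4 days. Test compound DMSO stocks were serially diluted 1:2 to 10,000–80 μg/mL and diluted 10-fold in wells (final DMSO ≤1% v/v), in triplicate. Incubation 24 h at 37 °C, 5% CO2; viability by CellTiter 3D luminescence. Absolute IC50 by nonlinear regression.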

[8] = tested on: osteoblasts; details: 5 μM; cited from earlier work
[9] = tested on: erythrocytes; details: therapeutic dose used for viral inactivation; cited from earlier work
[10] = Critical micelle concentration; type: physicochemical; details: 0.1 M NaHCO3, pH 8.7, 22 °C
Procedure, shortened: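 Surface tension across a concentration series was measured by Wilhelmy platinum-plate tensiometry on freshly prepared samples, in triplicate. Separate linear regressions were fitted to the declining and flat regions of the surface tension–concentration curve; their intersection gave the CMC.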

[11] = tested on: MDA-MB-231 cells; experiment: CellTox Green cytotoxicity assay: cell lysis; type: cell-based, human; details: dosed at IC50; 1, 6, 12, 24 h post exposure
[12] = tested on: AU565 human breast adenocarcinoma cells; experiment: 2D dose–response assay; type: cell-based; details: 24 h treatment, n = 3/dose
Procedure, shortened: as §1

[13] = tested on: MDA-MB-231 triple negative human breast adenocarcinoma cells; experiment: 2D dose–response assay; type: cell-based; details: 24 h treatment, n = 3/dose
Procedure, shortened: as §1

[14] = tested on: MCF-7 human breast epithelial adenocarcinoma cells; experiment: 2D dose–response assay; type: cell-based; details: 24 h treatment, n = 3/dose
Procedure, shortened: as §1

[15] = tested on: MDA-MB-231 3D spheroids; experiment: 3D dose–response assay, liquid-overlay spheroids; type: cell-based, human; details: 24 h treatment, n = 3/dose
Procedure, shortened: as §2

Row | Substance | IC50 toward HeLa cells [1] | IC50 2D monolayer BT-474 [2] | cell viability, nontumorigenic keratinocytes [3] | extent of cell lysis, BT-474 [4] | IC50 2D monolayer CCD1065SK HDF [5] | IC50 erythrocytes (50% of RBCs lysed) [6] | IC50 3D spheroids BT-474 [7] | cell viability, osteoblasts [8] | concentration at which rapid lysis of erythrocytes occurred [9] | CMC [10] | extent of cell lysis, MDA-MB-231 [11] | IC50 2D monolayer AU565 [12] | IC50 2D monolayer MDA-MB-231 [13] | IC50 2D monolayer MCF-7 [14] | IC50 3D spheroids MDA-MB-231 [15]
1 | C15-surfactin-O-methyl ester | 47.7 µg/mL |  |  |  |  |  |  |  |  |  |  |  |  |  | 
2 | Surfactin [Compound 1, reference compound] |  | 21 µg/mL | 100% | cell lysis of both BT-474 and MDA-MB-231 cells was observed | 180 µg/mL | 38 µg/mL | 330 µg/mL | 100% | 40 µM | 9.5 µg/mL | cell lysis of both BT-474 and MDA-MB-231 cells was observed | 110 µg/mL | 84 µg/mL | 24 µg/mL | 140 µg/mL
3 | C15-surfactin | 25.2 µg/mL |  |  |  |  |  |  |  |  |  |  |  |  |  | 
